Assay results as given in ChEMBL document CHEMBL4270530, “Surmounting the resistance against EGFR inhibitors through the development of thieno[2,3-d]pyrimidine-based dual EGFR/HER2 inhibitors” (Eur J Med Chem, 2018).

Tests used:
[1] = tested on: A-431; assay: Cytotoxicity against human A431 cells over expressing EGFR assessed as reduction in cell viability after 72 hrs by sulforhodamine B assay; format: functional, cell-based; details: A-431, 72 h
Procedure, shortened: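 Cells seeded and grown 24 h, then exposed to 0.1% DMSO vehicle or 0.3125-20 μM compound for 72 h. Fixed with ice-cold 50% TCA (1 h, 4 °C), stained with 0.4% SRB 30 min at room temperature, dye solubilized in 10 mM tris base pH 10.5, OD read at 560 nm. Survival fraction = OD treated/OD vehicle; IC50 from triplicates of at least two independent experiments, mean ± SD.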

[2] = tested on: CCRF-CEM; assay: Growth inhibition of human CCRF-CEM cells assessed as cell growth at 10 uM incubated for 48 hrs by sulforhodamine B assay relative to control; format: functional; details: read-out: Activity
Procedure, shortened: (§1)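 NCI-60 one-dose screen run by the NCI Developmental Therapeutics Program at a single 10 µM concentration; growth percent read from the one-dose mean graph.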

[3] = tested on: HL-60(TB); assay: Growth inhibition of human HL-60(TB) cells assessed as cell growth at 10 uM incubated for 48 hrs by sulforhodamine B assay relative to control; format: functional; details: HL-60, 48 h, read-out: Activity
Procedure, shortened: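 Single-dose (10 µM) screen across the full NCI-60 panel, run by the NCI Developmental Therapeutics Program. Read-out is growth percent relative to untreated control, taken from the NCI one-dose mean graph.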

[4] = tested on: MOLT-4; assay: Growth inhibition of human MOLT4 cells assessed as cell growth at 10 uM incubated for 48 hrs by sulforhodamine B assay relative to control; format: functional; details: MOLT-4, 48 h, read-out: Activity; procedure, shortened: as §1
[5] = tested on: SR; assay: Growth inhibition of human SR cells assessed as cell growth at 10 uM incubated for 48 hrs by sulforhodamine B assay relative to control; format: functional; details: read-out: Activity
Procedure, shortened: (§2)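 NCI-60 single-dose screen at 10 µM run by the NCI Developmental Therapeutics Program; growth percent read from the one-dose mean graph, with percent inhibition approximated from those growth-percent values.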

[6] = tested on: NCI-H460; assay: Growth inhibition of human NCI-H460 cells assessed as cell growth at 10 uM incubated for 48 hrs by sulforhodamine B assay relative to control; format: functional; details: NCI-H460, 48 h, read-out: Activity; procedure, shortened: as §1
[7] = tested on: NCI-H522; assay: Growth inhibition of human NCI-H522 cells assessed as cell growth at 10 uM incubated for 48 hrs by sulforhodamine B assay relative to control; format: functional; details: NCI-H522, 48 h, read-out: Activity; procedure, shortened: as §1
[8] = tested on: HCC 2998; assay: Growth inhibition of human HCC2998 cells assessed as cell growth at 10 uM incubated for 48 hrs by sulforhodamine B assay relative to control; format: functional; details: HCC 2998, 48 h, read-out: Activity; procedure, shortened: as §1
[9] = tested on: SW-620; assay: Growth inhibition of human SW620 cells assessed as cell growth at 10 uM incubated for 48 hrs by sulforhodamine B assay relative to control; format: functional; details: SW-620, 48 h, read-out: Activity; procedure, shortened: as §2
[10] = tested on: SF-268; assay: Growth inhibition of human SF268 cells assessed as cell growth at 10 uM incubated for 48 hrs by sulforhodamine B assay relative to control; format: functional; details: SF-268, 48 h, read-out: Activity; procedure, shortened: as §1
[11] = tested on: SF-539; assay: Growth inhibition of human SF539 cells assessed as cell growth at 10 uM incubated for 48 hrs by sulforhodamine B assay relative to control; format: functional; details: SF-539, 48 h, read-out: Activity; procedure, shortened: as §1
[12] = tested on: SNB-19; assay: Growth inhibition of human SNB19 cells assessed as cell growth at 10 uM incubated for 48 hrs by sulforhodamine B assay relative to control; format: functional; details: SNB-19, 48 h, read-out: Activity; procedure, shortened: as §1
[13] = tested on: SNB-75; assay: Growth inhibition of human SNB75 cells assessed as cell growth at 10 uM incubated for 48 hrs by sulforhodamine B assay relative to control; format: functional; details: SNB-75, 48 h, read-out: Activity; procedure, shortened: as §2
[14] = tested on: U-251; assay: Growth inhibition of human U251 cells assessed as cell growth at 10 uM incubated for 48 hrs by sulforhodamine B assay relative to control; format: functional; details: U-251, 48 h, read-out: Activity; procedure, shortened: as §2
[15] = tested on: Malme-3M; assay: Growth inhibition of human MALME-3M cells assessed as cell growth at 10 uM incubated for 48 hrs by sulforhodamine B assay relative to control; format: functional; details: read-out: Activity; procedure, shortened: as §1
[16] = tested on: MDA-MB-435; assay: Growth inhibition of human MDA-MB-435 cells assessed as cell growth at 10 uM incubated for 48 hrs by sulforhodamine B assay relative to control; format: functional; details: MDA-MB-435, 48 h, read-out: Activity; procedure, shortened: as §1
[17] = tested on: SK-MEL-2; assay: Growth inhibition of human SK-MEL-2 cells assessed as cell growth at 10 uM incubated for 48 hrs by sulforhodamine B assay relative to control; format: functional; details: SK-MEL-2, 48 h, read-out: Activity; procedure, shortened: as §1
[18] = tested on: UACC-257; assay: Growth inhibition of human UACC257 cells assessed as cell growth at 10 uM incubated for 48 hrs by sulforhodamine B assay relative to control; format: functional; details: UACC-257, 48 h, read-out: Activity; procedure, shortened: as §2
[19] = tested on: UACC-62; assay: Growth inhibition of human UACC62 cells assessed as cell growth at 10 uM incubated for 48 hrs by sulforhodamine B assay relative to control; format: functional; details: UACC-62, 48 h, read-out: Activity; procedure, shortened: as §2
[20] = tested on: IGROV-1; assay: Growth inhibition of human IGROV1 cells at 10 uM incubated for 48 hrs by sulforhodamine B assay relative to control; format: functional; details: IGROV-1, 48 h, read-out: GI; procedure, shortened: as §1
[21] = tested on: OVCAR-5; assay: Growth inhibition of human OVCAR5 cells assessed as cell growth at 10 uM incubated for 48 hrs by sulforhodamine B assay relative to control; format: functional; details: OVCAR-5, 48 h, read-out: Activity; procedure, shortened: as §1
[22] = tested on: OVCAR-8; assay: Growth inhibition of human OVCAR8 cells assessed as cell growth at 10 uM incubated for 48 hrs by sulforhodamine B assay relative to control; format: functional; details: OVCAR-8, 48 h, read-out: Activity; procedure, shortened: as §1
[23] = tested on: 786-0; assay: Growth inhibition of human 786-0 cells assessed as cell growth at 10 uM incubated for 48 hrs by sulforhodamine B assay relative to control; format: functional; details: 786-0, 48 h, read-out: Activity; procedure, shortened: as §1
[24] = tested on: A498; assay: Growth inhibition of human A498 cells assessed as cell growth at 10 uM incubated for 48 hrs by sulforhodamine B assay relative to control; format: functional; details: A498, 48 h, read-out: Activity; procedure, shortened: as §1
[25] = tested on: SN12C; assay: Growth inhibition of human SN12C cells assessed as cell growth at 10 uM incubated for 48 hrs by sulforhodamine B assay relative to control; format: functional; details: read-out: Activity; procedure, shortened: as §1
[26] = tested on: TK-10; assay: Growth inhibition of human TK10 cells at 10 uM incubated for 48 hrs by sulforhodamine B assay relative to control; format: functional; details: TK-10, 48 h, read-out: GI; procedure, shortened: as §2
[27] = tested on: UO-31; assay: Growth inhibition of human UO31 cells assessed as cell growth at 10 uM incubated for 48 hrs by sulforhodamine B assay relative to control; format: functional; details: UO-31, 48 h, read-out: Activity; procedure, shortened: as §2
[28] = tested on: Hs-578T; assay: Growth inhibition of human Hs 578T cells assessed as cell growth at 10 uM incubated for 48 hrs by sulforhodamine B assay relative to control; format: functional; details: read-out: Activity; procedure, shortened: as §1
[29] = tested on: T47D; assay: Growth inhibition of human T47D cells assessed as cell growth at 10 uM incubated for 48 hrs by sulforhodamine B assay relative to control; format: functional; details: read-out: Activity; procedure, shortened: as §2

| Compound | IC50 [1] [µM] | growth at 10 µM [2] [%] | growth at 10 µM [3] [%] | growth at 10 µM [4] [%] | growth at 10 µM [5] [%] | growth at 10 µM [6] [%] | growth at 10 µM [7] [%] | growth at 10 µM [8] [%] | growth at 10 µM [9] [%] | growth at 10 µM [10] [%] | growth at 10 µM [11] [%] | growth at 10 µM [12] [%] | growth at 10 µM [13] [%] | growth at 10 µM [14] [%] | growth at 10 µM [15] [%] | growth at 10 µM [16] [%] | growth at 10 µM [17] [%] | growth at 10 µM [18] [%] | growth at 10 µM [19] [%] | inhibition of growth at 10 µM [20] [%] | further results |
| --- | --- | --- | --- | --- | --- | --- | --- | --- | --- | --- | --- | --- | --- | --- | --- | --- | --- | --- | --- | --- | --- |
| O=[N+]([O-])c1ccc(-c2cc3c(Nc4ccc(OCc5cccc(F)c5)c(Cl)c4)ncnc3s2)cc1 | 11 | 68.6 | 79.2 | 65.7 | 68.6 | 42.2 | 68.3 | 97.3 | 93.5 | 80.1 | 99.2 | 68 | 98.5 | 55.1 | 94.4 | 91.9 | 86.2 | 93.5 | 79.1 | 12 | growth at 10 µM [21]: 101%; growth at 10 µM [22]: 70.3%; growth at 10 µM [23]: 95.4%; growth at 10 µM [24]: 84.8%; growth at 10 µM [25]: 83.4%; inhibition of growth at 10 µM [26]: 30%; growth at 10 µM [27]: 59.2%; growth at 10 µM [28]: 94.9%; growth at 10 µM [29]: 76.6% |
| Nc1ccc(-c2cc3c(Nc4ccc(OCc5cccc(F)c5)c(Cl)c4)ncnc3s2)cc1 | 9.76 | 23.9 | 48.2 | 30 | 14.5 | 36.5 | 13.1 | 38.6 | 74.1 | 52.1 | 57.4 | 77.3 | 87.2 | 57 | 42.1 | 43.8 | 25.4 | 18.3 | 55.7 | 60 | growth at 10 µM [21]: 77.9%; growth at 10 µM [22]: 63.1%; growth at 10 µM [23]: 37.2%; growth at 10 µM [24]: 39.3%; growth at 10 µM [25]: 48.4%; inhibition of growth at 10 µM [26]: 70%; growth at 10 µM [27]: 19.6%; growth at 10 µM [28]: 77%; growth at 10 µM [29]: 15.4% |
